High-throughput results deposited in PubChem BioAssay by several laboratories.
In the library only some 7.2% were active in any assay of this set; here they are far more common.
hDAT+cocaine: changed hDAT dopamine uptake under cocaine IC80, either direction, primary screen, cocaine antagonist project, cell-based, LLC-PK1 hDAT, [14C]-dopamine uptake, MLSMR. Sodium-dependent dopamine transporter (Homo sapiens), Q01959. LLC-PK1 hDAT cells, [14C]-dopamine uptake with cocaine IC80; actives deviate in either direction. B-score at 10 µM. actives 1.3% (n = 110,000). AID 449768, 2010;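 active means Z score or B-score, a plate-position-corrected score, falls beyond the plate's 99.7% confidence bounds, in either direction; inactive means both scores lie inside the 99.7% bounds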;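 further: scored against the spread of the other compound wells on the same plate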
D1 mod: D1 CRE-luciferase signal change, two-sided – cell-based, HEK293 D1, dopamine EC30, D1 allosteric modulator project, primary screen; AID 641, 2007; dopamine EC30 potentiation; actives deviate in either direction; B-score at 10 µM; D(1A) dopamine receptor (Homo sapiens), P21728; actives 5.9% (n = 58,000);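 active means luminescence count or its row- and column-corrected plate score outside the 99.7% band of the plate's sample wells, on either side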
HEK293 NFkB inh: inhibitors of PMA/ionomycin-induced NF-kB reporter, primary screen, antigen receptor NF-kB inhibitor project, cell-based, HEK-293 luciferase reporter, luminescence | HEK-293 NF-kB luciferase reporter | inhibition, % at 3 µM | actives 0.21% (n = 62,000);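 active means inhibition above the mean of all tested compounds plus 3 SD, cut at about 40% in these data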;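 further: 0% = stimulated DMSO wells and 100% = 10 µM reference inhibitor 5653914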
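Material: HEK-293 cells with stable firefly luciferase reporter driven by four HIV NF-kB elements / Also added: PMA plus ionomycin mix as NF-kB-activating stimulus / Compound dosing: 3 µM once, 0.30% DMSO / Times: 1 h pretreatment, 16 h stimulation, 37 °C / Signal: luminescence / Evaluation: per-plate % inhibition versus controls / Benchmarks: DMSO and 10 µM reference inhibitor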
BAP1 inh: inhibitors of BAP1 deubiquitinase, primary screen, biochemical, Ub-AMC fluorescence, kinetic; AID 436, 2006; Ubiquitin carboxyl-terminal hydrolase BAP1 (Homo sapiens), Q92560; actives 0.48% (n = 72,000); calls only at 20 µM; recombinant BAP1, Ub-AMC hydrolysis fluorescence kinetic; hits give low values;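 active means activity remaining at or below 50% of control, provided the compound also passes the data quality filters; inactive means the rest, including low values that fail the filters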;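 further: 100% = DMSO wells rate and 0% = substrate alone blank rate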
M1 antagonist: antagonists of rat M1 muscarinic receptor | AID 628, 2007 | actives 3.4% (n = 64,000) | B-score at 10 µM | Muscarinic acetylcholine receptor M1 (Rattus norvegicus), P08482 | CHO-M1 cells, Fluo-4 calcium, ACh EC80 antagonist mode; hits give low values;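 active means calcium fluorescence response, raw or row-and-column corrected B-score, differing from the plate sample mean either way at a set confidence level, mostly lower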
Target sequence (P08482 whole entry, looked up): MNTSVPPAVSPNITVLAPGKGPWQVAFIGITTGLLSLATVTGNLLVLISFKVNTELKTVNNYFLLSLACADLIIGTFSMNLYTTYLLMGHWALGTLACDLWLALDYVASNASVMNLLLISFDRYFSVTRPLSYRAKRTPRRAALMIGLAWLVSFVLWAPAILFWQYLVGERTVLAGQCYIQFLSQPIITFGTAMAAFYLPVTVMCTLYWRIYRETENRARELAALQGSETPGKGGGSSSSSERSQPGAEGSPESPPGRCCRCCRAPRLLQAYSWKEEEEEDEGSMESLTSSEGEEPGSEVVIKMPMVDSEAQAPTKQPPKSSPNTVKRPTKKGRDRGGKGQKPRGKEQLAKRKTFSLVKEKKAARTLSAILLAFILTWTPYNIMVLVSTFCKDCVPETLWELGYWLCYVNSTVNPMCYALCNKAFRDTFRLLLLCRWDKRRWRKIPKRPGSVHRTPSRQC
M1 agonist: M1 muscarinic receptor agonists, primary screen, CHO-M1 cells, Fluo-4 calcium, agonist mode. Fluo-4 calcium fluorescence; hits give high values. B-score at 10 µM. actives 3% (n = 64,000);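 active means fluorescence rise, raw or as B-score row- and column-corrected plate score, outside the 99.7% band of its plate's samples, either direction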
D1 PAM confirm: D1 receptor positive allosteric modulators, retest, confirmation, cell-based, HEK293 D1, CRE-luciferase, duplicate | shares compounds with D1 mod | actives 88% (n = 2,200) | dopamine EC30 potentiation; hits give high values | luminescence at 10 µM;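 active means luminescence in either of two replicates above the same-plate mean plus 3 SD of the low-dose dopamine control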
D1 ag no DA: D1 receptor agonism without dopamine, confirmation, mechanism study for D1 allosteric modulator project, cell-based, HEK293 D1, CRE-luciferase, secondary assay 1; shares compounds with D1 mod; luminescence, no dopamine; hits give high values; luminescence at 10 µM; actives 0.8% (n = 1,900); AID 646, 2007; in the data active means luminescence above about 3900
Isoprot counter: isoproterenol response counter-screen activity for D1 modulators; calls only at 10 µM; shares compounds with D1 mod; HEK293 D1 CRE-luciferase, isoproterenol EC30 counter-screen; actives 63% (n = 2,200);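 active means luminescence in either replicate above plate mean of wells with a partly effective reference agonist dose plus 3 SD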;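 further: isoproterenol raises cAMP through native beta-adrenoceptor Gs so signal bypasses D1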
* = called active by the depositor; i = inactive; nt = no result given; + = active, no number.

SMILES	hDAT+cocaine	D1 mod	HEK293 NFkB inh	BAP1 inh	M1 antagonist	M1 agonist	D1 PAM confirm	D1 ag no DA	Isoprot counter
CCOc1ccc(Cl)cc1S(=O)(=O)N1CCCCC1	nt	nt	nt	i	nt	nt	nt	nt	nt
CCC(c1nnnn1CCOC)N(Cc1ccc(C)cc1)Cc1cc2cc(OC)ccc2[nH]c1=O (centres undefined)	-0.66	5.8*	19	i	0.35	-1.2	14016*	1612	+
O=c1c2ccccc2nc(SCc2cccc(F)c2)n1Cc1ccco1	1.3	5.2*	-3	i	-0.24	-0.035	10716*	1512	i
O=C(Oc1ccc(O)c2c1C(=O)c1ccccc1C2=O)c1ccccc1	nt	nt	nt	i	nt	nt	nt	nt	nt
CCCC1CCC(c2ccc(C#N)cc2)CC1 (centres undefined)	nt	nt	nt	i	nt	nt	nt	nt	nt
C=CCn1c(-c2ccc(N)cc2)nc2ccccc21	-0.065	-1.5	-27	i	-1.6	1	nt	nt	nt
O=C(COc1ccccc1[N+](=O)[O-])Nc1ccc(C(=O)OC2CCCCC2)cc1	nt	nt	nt	i	nt	nt	nt	nt	nt
CC(C)C[C@H](NC(=O)OC(C)(C)C)c1nnc(SCc2cccc(F)c2)o1	0.83	-0.51	6	i	-1.6	0.7	nt	nt	nt
COc1cc(N/C(=N/S(=O)(=O)c2ccccc2)c2ccccc2)ncn1	0.16	6.4*	-3	nt	-0.61	0.52	14612*	1720	i
C=CCN1C(=O)C(C(c2ccc(Cl)cc2)C2C(=O)NC(=S)N(CC=C)C2=O)C(=O)NC1=S (centres undefined)	nt	nt	nt	i	nt	nt	nt	nt	nt
CCn1nc(NC(=O)c2ccco2)c2cc3ccccc3nc21	0.84	14*	nt	i	-0.32	-0.6	12332*	1428	+
Cc1ccc(-c2cc(-c3ccc(F)cc3)nc(N)c2C#N)o1	0.36	15*	4	i	nt	nt	26016*	2012	+
CCC(C)NC(=O)c1cnn2c(C)c3c(nc12)CCCC3 (centres undefined)	-0.13	7*	17	i	-0.085	0.36	11440*	1904	+
COc1ccc(-c2cc(C(=O)N3CCc4ccccc4C3)no2)cc1OC	0.7	4.6*	9	i	-1.3	-0.7	10752*	1528	+
CC1=C(C)CS(=Nc2ccccc2)N(S(=O)(=O)c2ccccc2)C1 (centres undefined)	nt	nt	nt	i	nt	nt	nt	nt	nt
CCNc1sc(C(=O)c2cccs2)c(N)c1C#N	-0.48	18*	nt	i	0.55	0.83	22348*	1796	+
CCCCCOC(=O)C1=C(C)NC2=C(C(=O)CCC2)C1c1cc2c(cc1Cl)OCO2 (centres undefined)	nt	nt	nt	i	nt	nt	nt	nt	nt
COc1cc(C(=O)N2CC(=O)Nc3ccc(Br)cc3C2c2ccccc2Cl)cc(OC)c1OC (centres undefined)	nt	nt	nt	i	nt	nt	nt	nt	nt
CC(C)Nc1nc(NC(C)C)nc(N(C)C#N)n1	0.49	16*	7	i	-0.11	0.86	21628*	1804	+
O=C(O)c1ccc(-c2ccc(O)c(F)c2)cc1	0.27	5.9*	19	i	-0.97	1.6	7760*	1624	+
CCc1ccccc1NC(=O)c1cccc(Cl)c1	nt	nt	nt	i	nt	nt	nt	nt	nt
COc1ccccc1NCC(O)Cn1c2ccc(Cl)cc2c2cc(Cl)ccc21 (centres undefined)	nt	nt	nt	i	nt	nt	nt	nt	nt
CCC(=O)Nc1ccc([N+](=O)[O-])cc1C	nt	nt	nt	i	nt	nt	nt	nt	nt
Cc1nc2ccccc2c2oc(C(=O)NCCN3CCN(C)CC3)cc12	0.0018	2.6*	18	i	-0.69	-0.34	5656	1600	i
O=C(O)c1cc(C(=O)O)cc(C23CC4CC(CC(C4)C2)C3)c1	nt	nt	nt	i	nt	nt	nt	nt	nt
SMILES	hDAT+cocaine	D1 mod	HEK293 NFkB inh	BAP1 inh	M1 antagonist	M1 agonist	D1 PAM confirm	D1 ag no DA	Isoprot counter
CC1=C(C(=O)OCc2ccccc2)C(c2ccc(-c3ccccc3)cc2)NC(=O)N1CCCC(=O)O (centres undefined)	0.13	nt	nt	nt	nt	nt	nt	nt	nt
Cc1nc(CSc2nnc3scc(-c4ccccc4)n23)cs1	0.89	10*	5	i	0.049	-0.21	21372*	1512	+
FC(F)(F)c1cc(C=Cc2ccccc2)no1	nt	nt	nt	i	nt	nt	nt	nt	nt
CCCc1nc2oc3c(NCCOCCO)ncnc3c2c2c1COC(C)(C)C2	1.3	14*	27	i	nt	nt	18640*	nt	+
CCCCN(C)C(=O)c1coc(=O)c2ccccc12	0.0088	3.1*	4	i	0.0044	-0.23	5824	nt	i
Cc1c(C(=O)NCc2ccccc2)oc2ccc(S(=O)(=O)N3CCCC3)cc12	0.6	11*	18	i	0.52	-0.75	21124*	1628	+
COc1cc(C2c3sc(=O)[nH]c3SC3C4CCC(C4)C23)ccc1O (centres undefined)	-0.098	8.5*	12	i	0.072	-1.1	18840*	1528	+
CN1C(=O)c2ccc(N(C)C)cc2C1=O	-0.002	nt	nt	i	0.0081	4.5	nt	nt	nt
Cc1cc(N2CCOCC2)n2nc(-c3cccc(F)c3)cc2n1	0.6	2.6	18	i	0.45	-0.015	nt	nt	nt
FC(F)(F)c1nnc2ccc(N3CCCCCC3)nn12	0.19	3.5*	4	i	-1.7	-0.75	8220*	1432	+
c1ccc(-c2nc(N3CCOCC3)c3ccccc3n2)nc1	-0.25	0.49	0	i	1.1	0.8	nt	nt	nt
COc1ccc(-c2nnc3sc(CN4C(=O)c5ccccc5C4=O)nn23)cc1	0.14	-0.21	10	i	-1.9	0.98	nt	nt	nt
CCS(=O)(=O)N1CCN(S(=O)(=O)c2ccc(F)cc2)CC1	1.1	-0.52	2	i	0.041	-0.33	nt	nt	nt
Clc1cccc(NCc2nnc(SCc3ccccc3)o2)c1	-0.35	3.2*	3	i	-0.43	0.052	7948*	nt	i
Cc1ccc2oc(-c3ccccc3)nc2c1	0.85	nt	nt	nt	nt	nt	nt	nt	nt
